# In ChEMBL document CHEMBL1275448, “Identification of a novel multidrug efflux pump of Mycobacterium tuberculosis” (2008):
# Assays:
# Type in all cases: functional
# [1] = tested on: Mycolicibacterium smegmatis; assay: Resistance factor, ratio of MIC for Mycobacterium smegmatis overexpressing rv0194 gene to MIC for wild-type Mycobacterium smegmatis SMR5
# Summary of the method: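 Resistance factor is the MABA MIC for M. smegmatis expressing rv0194 divided by the MIC for wild-type SMR5. MIC was the lowest concentration giving ≥90% viability reduction by fluorescence (ex 530/em 590 nm).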
# [2] = tested on: Mycolicibacterium smegmatis; assay: Antimicrobial activity against Mycobacterium smegmatis overexpressing rv0194 gene by microplate Alamar blue assay
# Summary of the method: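 M. smegmatis SMR5 carried either control plasmid pMS2 or rv0194 expression vector pML655. Cells were grown at 37°C in Middlebrook 7H9 with 0.2% glycerol and 0.05% Tween 80, then tested by microplate Alamar blue assay. MIC was the lowest antibiotic concentration reducing culture viability by ≥90%, read by fluorescence (ex 530/em 590 nm, room temperature).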
# [3] = tested on: Mycobacterium tuberculosis variant bovis BCG; assay: Antimicrobial activity against Mycobacterium bovis BCG ML1034 by microplate Alamar blue assay
# Summary of the method: (§1)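 Whole-cell M. bovis BCG (Institut Pasteur) MABA; mutants carried IS1096::Km insertions. Growth was in Middlebrook 7H9 with 0.2% glycerol, 0.05% Tween 80 and 10% OADC. Final drug ranges: ampicillin 62.5–2,000 μg/ml, vancomycin 1.25–40 μg/ml, streptomycin 0.25–8 μg/ml, chloramphenicol 4–128 μg/ml, tetracycline 0.5–16 μg/ml. MIC was the lowest concentration cutting viability ≥90%, read by fluorescence (ex 530/em 590 nm, room temperature).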
# [4] = tested on: Mycobacterium tuberculosis variant bovis BCG; assay: Antimicrobial activity against Mycobacterium bovis BCG ML1044 carrying transposon IS1096::Km inserted at -178bp of ppe33b gene by microplate Alamar blue assay; summary of the method: as §1
# [5] = tested on: Mycobacterium tuberculosis variant bovis BCG; assay: Antimicrobial activity against Mycobacterium bovis BCG ML1050 carrying transposon IS1096::Km inserted at +41bp of bcg2827 gene by microplate Alamar blue assay; summary of the method: as §1
# [6] = tested on: Mycobacterium tuberculosis variant bovis BCG; assay: Antimicrobial activity against Mycobacterium bovis BCG ML1065 carrying transposon IS1096::Km inserted at +96bp of bcg0061 gene by microplate Alamar blue assay; summary of the method: as §1
# [7] = tested on: Mycobacterium tuberculosis variant bovis BCG; assay: Antimicrobial activity against Mycobacterium bovis BCG ML1046 carrying transposon IS1096::Km inserted at +33bp of bcg2743 gene by microplate Alamar blue assay; summary of the method: as §1
# [8] = tested on: Mycobacterium tuberculosis variant bovis BCG; assay: Antimicrobial activity against Mycobacterium bovis BCG ML1025 carrying transposon IS1096::Km inserted at +435bp of bcg3145 gene by microplate Alamar blue assay; summary of the method: as §1
# [9] = tested on: Mycobacterium tuberculosis variant bovis BCG; assay: Antimicrobial activity against Mycobacterium bovis BCG ML1010 carrying transposon IS1096::Km inserted at +43bp of ppe gene by microplate Alamar blue assay; summary of the method: as §1
# [10] = tested on: Mycobacterium tuberculosis variant bovis BCG; assay: Antimicrobial activity against Mycobacterium bovis BCG ML1007 carrying transposon IS1096::Km inserted at +988bp of ppe53 gene by microplate Alamar blue assay; summary of the method: as §1
# [11] = tested on: Mycobacterium tuberculosis variant bovis BCG; assay: Antimicrobial activity against Mycobacterium bovis BCG ML1053 carrying transposon IS1096::Km inserted at +271bp of bcg2326c gene by microplate Alamar blue assay; summary of the method: as §1
# [12] = tested on: Mycobacterium tuberculosis variant bovis BCG; assay: Antimicrobial activity against Mycobacterium bovis BCG ML1013 carrying transposon IS1096::Km inserted at +923bp of cpsY gene by microplate Alamar blue assay; summary of the method: as §1
# [13] = tested on: Mycobacterium tuberculosis variant bovis BCG; assay: Antimicrobial activity against Mycobacterium bovis BCG ML1064 carrying transposon IS1096::Km inserted at +569bp of lppB gene by microplate Alamar blue assay; summary of the method: as §1
# [14] = tested on: Mycobacterium tuberculosis variant bovis BCG; assay: Antimicrobial activity against Mycobacterium bovis BCG ML1038 carrying transposon IS1096::Km inserted at +78bp of bcg2735 gene by microplate Alamar blue assay; summary of the method: as §1
# [15] = tested on: Mycobacterium tuberculosis variant bovis BCG; assay: Antimicrobial activity against Mycobacterium bovis BCG ML1051 carrying transposon IS1096::Km inserted at -420bp of bcg2965 gene by microplate Alamar blue assay; summary of the method: as §1
# [16] = tested on: Mycobacterium tuberculosis variant bovis BCG; assay: Antimicrobial activity against Mycobacterium bovis BCG ML1034 carrying transposon IS1096::Km inserted at -54bp of bcg0231 gene by microplate Alamar blue assay; summary of the method: as §1
# [17] = tested on: Mycobacterium tuberculosis variant bovis BCG; assay: Antimicrobial activity against Mycobacterium bovis BCG ML1058 carrying transposon IS1096::Km inserted at +320bp of lprR gene by microplate Alamar blue assay; summary of the method: as §1
# [18] = tested on: Mycobacterium tuberculosis variant bovis BCG; assay: Antimicrobial activity against Mycobacterium bovis BCG ML1037 carrying transposon IS1096::Km inserted at +1765bp of bcg3693 gene by microplate Alamar blue assay; summary of the method: as §1
# [19] = tested on: Mycobacterium tuberculosis variant bovis BCG; assay: Antimicrobial activity against Mycobacterium bovis BCG ML1012 carrying transposon IS1096::Km inserted at +1255bp of bcg3960c gene by microplate Alamar blue assay; summary of the method: as §1
# [20] = tested on: Mycobacterium tuberculosis variant bovis BCG; assay: Antimicrobial activity against Mycobacterium bovis BCG ML1036 carrying transposon IS1096::Km inserted at +277bp of agpS gene by microplate Alamar blue assay; summary of the method: as §1
# [21] = tested on: Mycobacterium tuberculosis variant bovis BCG; assay: Antimicrobial activity against Mycobacterium bovis BCG ML1075 carrying transposon IS1096::Km inserted at +899bp of gca gene by microplate Alamar blue assay; summary of the method: as §1
# [22] = tested on: Mycobacterium tuberculosis variant bovis BCG; assay: Antimicrobial activity against Mycobacterium bovis BCG ML1061 carrying transposon IS1096::Km inserted at +19bp of lppA gene by microplate Alamar blue assay; summary of the method: as §1
# [23] = tested on: Mycobacterium tuberculosis variant bovis BCG; assay: Antimicrobial activity against Mycobacterium bovis BCG ML1041 carrying transposon IS1096::Km inserted at +1707bp of ppe24 gene by microplate Alamar blue assay; summary of the method: as §1
# [24] = tested on: Mycobacterium tuberculosis variant bovis BCG; assay: Antimicrobial activity against Mycobacterium bovis BCG ML1047 carrying transposon IS1096::Km inserted at +544bp of fadD23 gene by microplate Alamar blue assay; summary of the method: as §1
# [25] = tested on: Mycobacterium tuberculosis variant bovis BCG; assay: Antimicrobial activity against Mycobacterium bovis BCG ML1069 carrying transposon IS1096::Km inserted at +205bp of gmhA gene by microplate Alamar blue assay; summary of the method: as §1
# [26] = tested on: Mycobacterium tuberculosis variant bovis BCG; assay: Antimicrobial activity against Mycobacterium bovis BCG ML1062 carrying transposon IS1096::Km inserted at -18bp of pks11 gene by microplate Alamar blue assay; summary of the method: as §1
# [27] = tested on: Mycobacterium tuberculosis variant bovis BCG; assay: Antimicrobial activity against Mycobacterium bovis BCG ML1030 carrying transposon IS1096::Km inserted at +849bp of bcg1988c gene by microplate Alamar blue assay; summary of the method: as §1
# [28] = tested on: Mycobacterium tuberculosis variant bovis BCG; assay: Antimicrobial activity against Mycobacterium bovis BCG ML1042 carrying transposon IS1096::Km inserted at -509bp of bcg2123c/pe22 gene by microplate Alamar blue assay; summary of the method: as §1
# [29] = tested on: Mycobacterium tuberculosis variant bovis BCG; assay: Antimicrobial activity against Mycobacterium bovis BCG ML1009 carrying transposon IS1096::Km inserted at +368bp of cyp121 gene by microplate Alamar blue assay; summary of the method: as §1
# [30] = tested on: Mycobacterium tuberculosis variant bovis BCG; assay: Antimicrobial activity against Mycobacterium bovis BCG ML1040 carrying transposon IS1096::Km inserted at +1930bp of papA2 gene by microplate Alamar blue assay; summary of the method: as §1
# [31] = tested on: Mycobacterium tuberculosis variant bovis BCG; assay: Antimicrobial activity against Mycobacterium bovis BCG ML1006 carrying transposon IS1096::Km inserted at +720bp of bcg3787 gene by microplate Alamar blue assay; summary of the method: as §1
# [32] = tested on: Mycobacterium tuberculosis variant bovis BCG; assay: Antimicrobial activity against Mycobacterium bovis BCG ML1052 carrying transposon IS1096::Km inserted at +78bp of bcg2824 gene by microplate Alamar blue assay; summary of the method: as §1
# [33] = tested on: Mycobacterium tuberculosis variant bovis BCG; assay: Antimicrobial activity against Mycobacterium bovis BCG ML1060 carrying transposon IS1096::Km inserted at -206bp of fadD25/mmpL12 gene by microplate Alamar blue assay; summary of the method: as §1
# [34] = tested on: Mycobacterium tuberculosis variant bovis BCG; assay: Antimicrobial activity against Mycobacterium bovis BCG ML1029 carrying transposon IS1096::Km inserted at +524bp of bcg2734c gene by microplate Alamar blue assay; summary of the method: as §1
# [35] = tested on: Mycobacterium tuberculosis variant bovis BCG; assay: Antimicrobial activity against Mycobacterium bovis BCG ML1048 carrying transposon IS1096::Km inserted at +519bp of bcg1567c gene by microplate Alamar blue assay; summary of the method: as §1
structure (smiles),measurement,setting,value
CO[C@@H]1[C@@H](OC(N)=O)[C@@H](O)[C@H](Oc2ccc3c(O)c(NC(=O)c4ccc(O)c(CC=C(C)C)c4)c(=O)oc3c2C)OC1(C)C [NOVOBIOCIN],Ratio,[1],2
same,MIC,[2],8 µg/mL
O=C(N[C@H](CO)[C@H](O)c1ccc([N+](=O)[O-])cc1)C(Cl)Cl [CHLORAMPHENICOL],MIC,[3],512 µg/mL
same,Ratio,[1],1
same,MIC,[2],32 µg/mL
CN(C)[C@@H]1C(O)=C(C(N)=O)C(=O)[C@@]2(O)C(O)=C3C(=O)c4c(O)cccc4[C@@](C)(O)[C@H]3C[C@@H]12 [TETRACYCLINE],MIC,[3],> 16 µg/mL
same,Ratio,[1],1
same,MIC,[2],0.3 µg/mL
CN[C@H](CC(C)C)C(=O)N[C@H]1C(=O)N[C@@H](CC(N)=O)C(=O)N[C@H]2C(=O)N[C@H]3C(=O)N[C@H](C(=O)N[C@H](C(=O)O)c4cc(O)cc(O)c4-c4cc3ccc4O)[C@H](O)c3ccc(c(Cl)c3)Oc3cc2cc(c3O[C@@H]2O[C@H](CO)[C@@H](O)[C@H](O)[C@H]2O[C@H]2C[C@](C)(N)[C@H](O)[C@H](C)O2)Oc2ccc(cc2Cl)[C@H]1O [VANCOMYCIN],MIC,[3],20 µg/mL
same,Ratio,[1],2
same,MIC,[2],2.5 µg/mL
CN[C@@H]1[C@H](O[C@H]2[C@H](O[C@H]3[C@H](O)[C@@H](O)[C@H](N=C(N)N)[C@@H](O)[C@@H]3N=C(N)N)O[C@@H](C)[C@]2(O)C=O)O[C@@H](CO)[C@H](O)[C@H]1O [STREPTOMYCIN],MIC,[3],16 µg/mL
CC[C@H]1OC(=O)[C@H](C)[C@@H](O[C@H]2C[C@@](C)(OC)[C@@H](O)[C@H](C)O2)[C@H](C)[C@@H](O[C@@H]2O[C@H](C)C[C@H](N(C)C)[C@H]2O)[C@](C)(O)C[C@@H](C)C(=O)[C@H](C)[C@@H](O)[C@]1(C)O [ERYTHROMYCIN],Ratio,[1],4
same,MIC,[2],10 µg/mL
CC1(C)S[C@@H]2[C@H](NC(=O)[C@H](N)c3ccccc3)C(=O)N2[C@H]1C(=O)O [AMPICILLIN],MIC,[4],250 µg/mL
same,MIC,[5],2000 µg/mL
same,MIC,[6],> 2000 µg/mL
same,MIC,[7],500 µg/mL
same,MIC,[8],250 µg/mL
same,MIC,[9],500 µg/mL
same,MIC,[10],2000 µg/mL
same,MIC,[11],2000 µg/mL
same,MIC,[12],2000 µg/mL
same,MIC,[13],2000 µg/mL
same,MIC,[14],2000 µg/mL
same,MIC,[15],> 500 µg/mL
same,MIC,[16],2000 µg/mL
same,MIC,[17],2000 µg/mL
same,MIC,[18],250 µg/mL
same,MIC,[19],> 2000 µg/mL
same,MIC,[20],250 µg/mL
same,MIC,[3],2000 µg/mL
same,MIC,[21],2000 µg/mL
same,MIC,[22],> 2000 µg/mL
same,MIC,[23],> 2000 µg/mL
same,MIC,[24],2000 µg/mL
same,Ratio,[1],2
same,MIC,[25],2000 µg/mL
same,MIC,[26],> 2000 µg/mL
same,MIC,[27],2000 µg/mL
same,MIC,[28],500 µg/mL
same,MIC,[29],2000 µg/mL
same,MIC,[30],2000 µg/mL
same,MIC,[31],2000 µg/mL
same,MIC,[32],> 500 µg/mL
same,MIC,[33],250 µg/mL
same,MIC,[34],> 2000 µg/mL
same,MIC,[2],250 µg/mL
same,MIC,[35],250 µg/mL
